# Results gathered from unrelated publications.
# Lines come from different studies, so protocols differ.
# Matrix: plasma
Structure (SMILES),test system,setting,half-life [h]
C=CC(=O)NC1CCN(c2ncc3ncnc(Nc4ccc(Oc5ccc6c(c5)ncn6C)c(C)c4)c3n2)CC1,male human,"intravenous, 100 µg, healthy volunteers",42.7
COc1ccc2c(c1)CN(C(=O)CCN1CCC(Cc3ccccc3)CC1)CC[S@@+]2[O-],male human,"intravenous, 0.15 mg/kg, single dose, healthy volunteers",6.39
C[C@@H](Oc1ccc(S(C)(=O)=O)cc1C(=O)N1C[C@@H]2C[C@]2(c2cc(C(F)(F)F)on2)C1)C(F)(F)F,human,"oral, 10 mg, single dose, fasted, healthy volunteers",38.1
N#Cc1cccc(-c2ccc3ncc(-c4cc(F)cc(F)c4)c(N4CCC(N)CC4)c3c2)c1O,human,"intravenous, 50 µg",30
CC1(C)CC[C@]2(NC(=O)C(C)(F)F)CC[C@]3(C)[C@H](C(=O)C=C4[C@@]5(C)C=C(C#N)C(=O)C(C)(C)[C@@H]5CC[C@]43C)[C@@H]2C1,human,"oral, 150 mg, single dose",88.3
OC[C@H]1O[C@@H](c2cc(Cc3ccc(C4CC4)cc3)c(Cl)c3c2CCO3)[C@H](O)[C@@H](O)[C@@H]1O,human,"oral, 0.3 mg, single dose, fasted, healthy volunteers",12.5
CC(C)c1nc(N(C)S(C)(=O)=O)nc(-c2ccc(F)cc2)c1/C=C/[C@@H](O)C[C@@H](O)CC(=O)O,human,"oral, 10 mg",21.6
CC(=O)N(C)[C@H]1CCN(C(=O)c2cnc3c(c2)C[C@](C)(c2ccc(F)cc2)N3)C1,male human,"oral, 30 mg, multiple doses, once daily, steady state",21.8
Cc1cn([C@H]2C[C@H](N=[N+]=[N-])[C@@H](CO)O2)c(=O)[nH]c1=O,human,"oral, 600 mg, single dose, healthy volunteers",1.95
O=C(COc1ccc(Cl)cc1)NC12CC(c3nnc([C@H]4C[C@@H](OC(F)(F)F)C4)o3)(C1)C2,human,"oral, 145 mg, multiple doses, once daily, healthy volunteers",37.5
